According to paper PMC6528641 (ChemistryOpen, 2019):

How the values were obtained:
[1] = Neurotoxicity assay, cell viability by Neutral Red method; format: cell-based, human; settings: human, SH-SY5Y neuroblastoma cells
Method in brief: (§1)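 SH-SY5Y cells (passages 18–23) in DMEM with 5% FBS were seeded at 2×10^4 cells/well and grown 24 h at 37 °C, 5% CO2. Test compound came from a 1×10−2 M DMSO stock, freshly diluted in medium, and was applied for 24 h. Controls were medium alone and 120 mM K+ (death). Cells were PBS-washed, given neutral red for 3 h at 37 °C, extracted 20 min with acidified ethanol, and read at A540.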

AChE = AChE (Electrophorus electricus, UniProt O42275); assay: AChE inhibitory assay; format: biochemical, Electroporus electricus
[2] = tested on: human neuroblastoma SH‐SY5Y cells; assay: Neurotoxicity assay, cell viability by Neutral Red method; format: cell-based; settings: SH‐SY5Y cells
Method in brief: as §1

BuChE = BuChE (Bos taurus, UniProt P32749); assay: BuChE inhibitory assay; format: biochemical, bovine
Chain of BuChE (P32749 29-602): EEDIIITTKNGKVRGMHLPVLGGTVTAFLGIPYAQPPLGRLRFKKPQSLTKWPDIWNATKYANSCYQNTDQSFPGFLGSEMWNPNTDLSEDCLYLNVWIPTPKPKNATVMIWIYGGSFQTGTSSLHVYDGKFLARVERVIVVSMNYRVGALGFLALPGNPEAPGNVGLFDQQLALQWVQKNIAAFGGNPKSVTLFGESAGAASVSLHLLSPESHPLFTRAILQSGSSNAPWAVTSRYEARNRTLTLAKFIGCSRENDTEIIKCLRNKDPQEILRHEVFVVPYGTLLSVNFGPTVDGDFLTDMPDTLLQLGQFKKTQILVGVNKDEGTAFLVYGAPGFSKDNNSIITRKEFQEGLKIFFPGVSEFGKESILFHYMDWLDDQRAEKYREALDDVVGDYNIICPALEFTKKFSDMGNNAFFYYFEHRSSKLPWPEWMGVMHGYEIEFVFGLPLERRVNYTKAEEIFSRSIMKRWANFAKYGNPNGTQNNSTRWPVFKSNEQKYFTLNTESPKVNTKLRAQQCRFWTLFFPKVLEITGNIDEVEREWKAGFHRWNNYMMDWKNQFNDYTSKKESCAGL

Chain of AChE (O42275 24-633): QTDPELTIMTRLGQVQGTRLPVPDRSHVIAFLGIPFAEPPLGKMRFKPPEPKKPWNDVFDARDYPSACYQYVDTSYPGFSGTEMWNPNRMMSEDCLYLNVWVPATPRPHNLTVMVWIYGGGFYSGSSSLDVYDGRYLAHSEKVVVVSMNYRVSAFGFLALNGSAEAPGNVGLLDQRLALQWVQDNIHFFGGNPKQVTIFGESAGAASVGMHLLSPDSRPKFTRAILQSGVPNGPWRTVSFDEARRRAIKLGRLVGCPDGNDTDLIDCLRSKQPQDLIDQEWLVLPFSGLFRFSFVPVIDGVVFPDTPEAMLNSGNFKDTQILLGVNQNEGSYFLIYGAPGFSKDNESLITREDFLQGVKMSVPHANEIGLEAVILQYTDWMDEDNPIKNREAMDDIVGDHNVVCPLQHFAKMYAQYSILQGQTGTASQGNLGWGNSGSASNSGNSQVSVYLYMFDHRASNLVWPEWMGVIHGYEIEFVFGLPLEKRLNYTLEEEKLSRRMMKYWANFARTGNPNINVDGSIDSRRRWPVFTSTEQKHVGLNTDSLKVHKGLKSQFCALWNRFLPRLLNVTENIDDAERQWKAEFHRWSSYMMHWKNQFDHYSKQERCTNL

| SMILES | IC50 at 24 h [1] | viability at 24 h, 10 µM [1] | viability at 24 h, 1 mM [1] | IC50 (AChE) | Cytotoxicity (in words) [2] | IC50 (BuChE) |
| --- | --- | --- | --- | --- | --- | --- |
| COc1ccc(C2CC(NC=O)c3ccc4cccnc4c3N2)cc1 (stereo not drawn) [4 e, N‐(2‐(4‐methoxyphenyl)‐1,2,3,4‐tetrahydro‐1,10‐phenanthroline‐4‐yl) formamide] | 3700 µM | 119 ± 6.4% | 78.5 ± 12.5% | 362.11 ± 0.03 µM |  |  |
| O=CNC1CC(c2ccc([N+](=O)[O-])cc2)Nc2c1ccc1cccnc21 (stereo not drawn) [4 g, N‐(2‐(4‐nitrophenyl)‐1,2,3,4‐tetrahydro‐1,10‐phenanthroline‐4‐yl) formamide] | 300 µM | 116 ± 5% | 21.9 ± 3.9% | 96.52 ± 0.01 µM | non‐cytoxicity |  |
| O=CNC1CC(c2ccccc2)Nc2c1ccc1cccnc21 (stereo not drawn) [4 a, N‐(2‐phenyl‐1,2,3,4‐tetrahydro‐1,10‐phenanthroline‐4‐yl) formamide] |  |  |  | > 500 µM |  |  |
| O=CNC1CC(c2cccnc2)Nc2c1ccc1cccnc21 (stereo not drawn) [4 c, N‐(2‐(pyridin‐3‐yl)‐1,2,3,4‐tetrahydro‐1,10‐phenanthroline‐4‐yl) formamide] |  |  |  | 140.2 ± 0.02 µM |  |  |
| O=CNC1CC(c2ccccn2)Nc2c1ccc1cccnc21 (stereo not drawn) [4 b, N‐(2‐(pyridin‐2‐yl)‐1,2,3,4‐tetrahydro‐1,10‐phenanthroline‐4‐yl) formamide] |  |  |  | 143.66 ± 0.02 µM |  | 152.99 ± 0.01 µM |
| O=CNC1CC(c2ccncc2)Nc2c1ccc1cccnc21 (stereo not drawn) [4 d, N‐(2‐(pyridin‐4‐yl)1,2,3,4‐tetrahydro‐1,10‐phenanthroline‐4‐yl) formamide] | 5500 µM | 132 ± 25.6% | 102 ± 18.9% | 63.63 ± 0.01 µM | non‐cytoxicity | 138.63 ± 0.01 µM |
| Nc1cccc2cccnc12 [8‐amino‐quinoline, reference compound] |  |  |  | 171.56 ± 0.01 µM |  | 195.08 ± 0.02 µM |
